Reference: publication PMC4878412 (Cancer chemotherapy and pharmacology, 2015)

Experiments:
[1] = In vivo retention of RK-33 in plasma, liver and lungs 48 h after administration; conditions: mice, 48 h after intraperitoneal injection of 0.80 mg free RK-33
Summary of the method: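 Female athymic NCr-nu/nu mice (4–5 weeks, three animals) got free test compound 0.8 mg i.p. and were killed at 48 h. Blood was drawn intracardially into heparin tubes and spun at 8000 rpm for 5 min. Liver and lungs were weighed and homogenised in 3 volumes cold PBS. Plasma or homogenate (0.1 mL) was extracted with 1 mL chloroform/isopropanol (1:1), shaken 3 min and centrifuged.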

[2] = free RK-33; no method in this paper, no reference given; cited from earlier work
DDX3 = conditions: ref [1]; cited from earlier work
[3] = ref [1]; cited from earlier work
[4] = ref [1]; cited from earlier work; remark: listed apart in the source

Substance: RK-33
- RK-33 in liver [1]: < 1 µg/mL
- RK-33 in lungs [1]: < 1 µg/mL
- RK-33 in plasma [1]: < 1 µg/mL
- Systemic half-life (t½) [2]: 7.3 h
- Inhibition of DDX3 (in words) (DDX3): effectively inhibits
- Cell cycle effect (in words) [3]: induce G1 arrest
- Toxicity in mice (in words) [4]: little or no toxicity
